# Data from ChEMBL document CHEMBL4406821, “Novel dual inhibitors targeting CDK4 and VEGFR2 synergistically suppressed cancer progression and angiogenesis” (Eur J Med Chem, 2019).
# pIC50: −log10 of the molar value. Active and inactive are the calls of the source. No cut-off for these calls is given here.
# What was measured:
# [1] = target: G protein-coupled receptor kinase 6 (Homo sapiens) (UniProt P43250); experiment: Inhibition of recombinant human full length GRK6 at 1 uM using casein as substrate incubated for 40 mins in presence of [gamma-33P]-ATP by scintillation counting method relative to control
# Outline: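 Tested at a single 1 uM in an outsourced commercial kinase-profiling panel, read as percent inhibition. Each value is the mean of two independent experiments.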
# [2] = Tmax in Sprague-Dawley rat at 10 mg/kg, po by HPLC-MS analysis; format: ADME, organism-based; conditions: in vivo
# [3] = target: Serine/threonine-protein kinase BRSK2 (Homo sapiens) (UniProt Q8IWQ3); experiment: Inhibition of recombinant human BRSK2 (2 to end residues) at 1 uM using KKLNRTLSFAEPG as substrate incubated for 40 mins in presence of [gamma-33P]-ATP by scintillation counting method relative to control
# Outline: (§1)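 Kinase panel profiling at 1 μM performed by Eurofins KinaseProfiler; percent inhibition reported as mean of two independent experiments.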
# MDA-MB-231 = experiment: Inhibition of colony formation in human MDA-MB-231 cells at 20 to 40 nM incubated for 5 days by crystal violet staining based light microscopy; format: functional, cell-based
# Outline: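 4 × 10^3 cells per well were cultured with graded concentrations for 5 days. Cells were then fixed with 20% methanol, stained with 0.5% crystal violet and photographed by light microscopy.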
# [4] = target: Tyrosine-protein kinase receptor UFO (Homo sapiens) (UniProt P30530); experiment: Inhibition of recombinant human AXL (473 to end residues) at 1 uM using KKSRGDYMTMQIG as substrate incubated for 40 mins in presence of [gamma-33P]-ATP by scintillation counting method relative to control; outline: as §1
# Tyrosine-protein kinase receptor UFO (Homo sapiens), sequence (P30530 whole entry): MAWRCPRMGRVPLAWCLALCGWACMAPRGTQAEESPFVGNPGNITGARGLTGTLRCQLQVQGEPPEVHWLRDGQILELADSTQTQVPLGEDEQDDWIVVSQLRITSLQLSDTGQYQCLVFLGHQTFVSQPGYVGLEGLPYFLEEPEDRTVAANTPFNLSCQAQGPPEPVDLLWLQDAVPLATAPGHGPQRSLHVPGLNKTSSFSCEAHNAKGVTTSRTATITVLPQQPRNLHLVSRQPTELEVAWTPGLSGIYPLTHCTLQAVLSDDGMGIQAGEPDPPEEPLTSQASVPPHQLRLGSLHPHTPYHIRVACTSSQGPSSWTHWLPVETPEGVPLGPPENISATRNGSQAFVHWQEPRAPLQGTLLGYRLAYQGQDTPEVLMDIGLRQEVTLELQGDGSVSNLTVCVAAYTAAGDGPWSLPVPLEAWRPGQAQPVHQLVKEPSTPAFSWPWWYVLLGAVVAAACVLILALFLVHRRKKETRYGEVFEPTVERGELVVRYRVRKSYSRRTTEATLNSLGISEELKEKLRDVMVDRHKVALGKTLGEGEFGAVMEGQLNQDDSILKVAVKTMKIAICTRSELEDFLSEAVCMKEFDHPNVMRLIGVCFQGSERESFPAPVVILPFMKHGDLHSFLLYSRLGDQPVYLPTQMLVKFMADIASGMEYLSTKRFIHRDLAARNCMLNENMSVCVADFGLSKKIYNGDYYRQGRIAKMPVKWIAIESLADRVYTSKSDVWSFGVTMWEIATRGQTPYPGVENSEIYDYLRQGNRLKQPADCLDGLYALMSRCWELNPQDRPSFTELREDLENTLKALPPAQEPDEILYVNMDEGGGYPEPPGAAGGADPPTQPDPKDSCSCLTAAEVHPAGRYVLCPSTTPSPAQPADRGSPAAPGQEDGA
# [5] = target: Calcium/calmodulin-dependent protein kinase type 1D (Homo sapiens) (UniProt Q8IU85); experiment: Inhibition of recombinant full length human CAMKIdelta at 1 uM using calmodulin as substrate incubated for 40 mins in presence of [gamma-33P]-ATP by scintillation counting method relative to control; outline: as §1
# Calcium/calmodulin-dependent protein kinase type 1D (Homo sapiens), sequence (Q8IU85 whole entry, looked up): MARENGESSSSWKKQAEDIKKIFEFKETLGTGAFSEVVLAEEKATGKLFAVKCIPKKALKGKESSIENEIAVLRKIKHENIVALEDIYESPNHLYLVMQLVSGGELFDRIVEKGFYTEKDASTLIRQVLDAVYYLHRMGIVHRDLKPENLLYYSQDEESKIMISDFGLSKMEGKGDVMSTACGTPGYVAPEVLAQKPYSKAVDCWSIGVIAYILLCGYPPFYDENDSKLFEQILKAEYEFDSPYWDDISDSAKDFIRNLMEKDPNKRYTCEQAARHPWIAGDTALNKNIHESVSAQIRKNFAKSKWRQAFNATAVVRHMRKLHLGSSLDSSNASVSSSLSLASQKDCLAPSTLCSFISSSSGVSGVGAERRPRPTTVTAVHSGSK
# [6] = target: SRSF protein kinase 2 (Homo sapiens) (UniProt P78362); experiment: Inhibition of recombinant human SRPK2 (46 to end residues) at 1 uM using RSRSRSRSRSRSRSR as substrate incubated for 40 mins in presence of [gamma-33P]-ATP by scintillation counting method relative to control
# SRSF protein kinase 2 (Homo sapiens), sequence (P78362 whole entry, looked up): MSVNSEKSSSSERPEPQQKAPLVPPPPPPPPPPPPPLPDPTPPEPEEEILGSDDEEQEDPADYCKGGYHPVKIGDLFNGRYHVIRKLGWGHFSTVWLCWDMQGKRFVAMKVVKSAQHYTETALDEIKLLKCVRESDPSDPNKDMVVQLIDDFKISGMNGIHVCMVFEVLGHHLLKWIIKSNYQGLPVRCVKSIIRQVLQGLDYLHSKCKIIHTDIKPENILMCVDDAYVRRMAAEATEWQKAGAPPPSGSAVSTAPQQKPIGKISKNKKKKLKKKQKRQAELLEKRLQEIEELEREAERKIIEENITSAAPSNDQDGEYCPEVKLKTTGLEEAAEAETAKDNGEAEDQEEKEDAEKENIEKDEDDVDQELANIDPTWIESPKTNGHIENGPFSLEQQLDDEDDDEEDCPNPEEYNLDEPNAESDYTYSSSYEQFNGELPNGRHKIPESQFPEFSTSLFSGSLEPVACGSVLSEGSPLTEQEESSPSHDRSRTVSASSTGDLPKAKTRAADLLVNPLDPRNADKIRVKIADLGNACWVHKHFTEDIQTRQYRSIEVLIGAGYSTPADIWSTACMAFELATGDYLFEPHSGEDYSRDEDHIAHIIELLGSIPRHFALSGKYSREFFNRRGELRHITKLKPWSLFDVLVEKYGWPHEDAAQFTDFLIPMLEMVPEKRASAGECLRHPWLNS
# [7] = target: Tyrosine-protein kinase Fyn (Homo sapiens) (UniProt P06241); experiment: Inhibition of recombinant full length human FYN at 1 uM using KVEKIGEGTYGVVYK as substrate incubated for 40 mins in presence of [gamma-33P]-ATP by scintillation counting method relative to control; outline: as §1
# Tyrosine-protein kinase Fyn (Homo sapiens), sequence (P06241 2-537 limits assumed): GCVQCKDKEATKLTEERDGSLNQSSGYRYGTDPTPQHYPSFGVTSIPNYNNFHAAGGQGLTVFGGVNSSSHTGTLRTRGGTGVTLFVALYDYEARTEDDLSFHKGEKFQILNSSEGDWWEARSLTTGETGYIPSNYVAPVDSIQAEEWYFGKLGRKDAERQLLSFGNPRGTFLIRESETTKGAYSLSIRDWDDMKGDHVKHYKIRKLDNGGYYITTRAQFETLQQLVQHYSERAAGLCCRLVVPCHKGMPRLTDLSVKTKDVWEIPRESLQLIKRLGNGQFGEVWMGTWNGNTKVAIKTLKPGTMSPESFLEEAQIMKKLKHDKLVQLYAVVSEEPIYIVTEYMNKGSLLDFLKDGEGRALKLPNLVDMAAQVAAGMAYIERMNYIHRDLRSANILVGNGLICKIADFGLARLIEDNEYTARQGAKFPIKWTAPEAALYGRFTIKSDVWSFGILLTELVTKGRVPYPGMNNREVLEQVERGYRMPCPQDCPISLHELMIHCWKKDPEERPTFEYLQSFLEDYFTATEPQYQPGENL
# SiHa [8] = experiment: Antitumor activity against human SiHa cells xenografted in orally dosed NOD/SCID BALB/c mouse assessed as reduction in Ki67 expression measured after 21 days by hematoxylin and eosin staining based immunohistochemistry; format: functional, organism-based
# Outline: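 Female NOD/SCID Balb/c mice, 6–8 weeks old, received 2×10^6 SiHa cells subcutaneously in the right flank. Once tumors reached 100 mm³, mice were randomized, 5 per group, and gavaged once daily for 21 days. Formalin-fixed, paraffin-embedded tumor sections were stained with Ki67 or CD31 antibody (1:100, 4 °C overnight), then biotin secondary and ABC-peroxidase/DAB, with hematoxylin counterstain.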
# [9] = target: Serine/threonine-protein kinase NLK (Homo sapiens) (UniProt Q9UBE8); experiment: Inhibition of recombinant human NLK (121 to end residues) at 1 uM using myelin basic protein as substrate incubated for 40 mins in presence of [gamma-33P]-ATP by scintillation counting method relative to control
# Serine/threonine-protein kinase NLK (Homo sapiens), sequence (Q9UBE8 whole entry): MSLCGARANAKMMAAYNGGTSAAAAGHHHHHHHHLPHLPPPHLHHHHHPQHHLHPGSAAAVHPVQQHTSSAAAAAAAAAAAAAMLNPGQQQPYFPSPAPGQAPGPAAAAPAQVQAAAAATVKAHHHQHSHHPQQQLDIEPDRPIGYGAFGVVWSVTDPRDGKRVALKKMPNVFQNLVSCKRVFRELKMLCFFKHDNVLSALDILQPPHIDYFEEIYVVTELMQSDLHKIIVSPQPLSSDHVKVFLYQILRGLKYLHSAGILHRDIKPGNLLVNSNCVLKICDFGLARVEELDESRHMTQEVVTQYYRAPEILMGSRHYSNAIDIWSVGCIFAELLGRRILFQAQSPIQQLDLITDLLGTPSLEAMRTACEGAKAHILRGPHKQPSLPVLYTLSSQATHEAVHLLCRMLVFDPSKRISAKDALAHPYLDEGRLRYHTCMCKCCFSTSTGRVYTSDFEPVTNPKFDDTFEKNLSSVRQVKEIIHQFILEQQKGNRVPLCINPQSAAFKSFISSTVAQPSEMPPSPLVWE
# [10] = Toxicity in BALB/c mouse assessed as effect on blood parameter by measuring hematocrit at 40 mg/kg, po administered once two days for 4 times by hematology analyzer; conditions: in vivo
# [11] = target: Epithelial discoidin domain-containing receptor 1 (Homo sapiens) (UniProt Q08345); experiment: Inhibition of recombinant human DDR1 (492 to end residues) at 1 uM using KKKSPGEYVNIEFG as substrate incubated for 40 mins in presence of [gamma-33P]-ATP by scintillation counting method relative to control; outline: as §1
# [12] = target: PI3-kinase p110-delta/p85-alpha (Homo sapiens) (UniProt P27986+O00329); experiment: Inhibition of recombinant human full length PI3K p110delta/p85alpha at 1 uM using phosphatidylinositol-4, 5-bisphosphate as substrate incubated for 40 mins in presence of [gamma-33P]-ATP by scintillation counting method relative to control; format: protein-complex assay
# [13] = target: Serine/threonine-protein kinase 26 (Homo sapiens) (UniProt Q9P289); experiment: Inhibition of recombinant human MST4 (4 to 304 residues) at 1 uM using RLGRDKYKTLRQIRQ as substrate incubated for 40 mins in presence of [gamma-33P]-ATP by scintillation counting method relative to control
# Serine/threonine-protein kinase 26 (Homo sapiens), sequence (Q9P289 2-416 limits assumed): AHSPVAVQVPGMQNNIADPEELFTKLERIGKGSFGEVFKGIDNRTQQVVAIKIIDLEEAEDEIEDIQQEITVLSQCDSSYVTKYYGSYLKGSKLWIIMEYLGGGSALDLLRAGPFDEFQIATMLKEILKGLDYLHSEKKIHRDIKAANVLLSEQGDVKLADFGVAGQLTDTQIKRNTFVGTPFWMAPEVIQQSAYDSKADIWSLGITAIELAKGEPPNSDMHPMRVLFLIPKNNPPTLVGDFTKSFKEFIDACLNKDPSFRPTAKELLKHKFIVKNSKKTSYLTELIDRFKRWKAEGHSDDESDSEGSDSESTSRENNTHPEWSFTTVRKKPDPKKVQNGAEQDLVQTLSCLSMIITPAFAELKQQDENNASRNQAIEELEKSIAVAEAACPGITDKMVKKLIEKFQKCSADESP
# [14] = target: Cyclin-dependent kinase 1/cyclin B1 (Homo sapiens, UniProt P06493); experiment: Inhibition of recombinant human full length CDK1/CyclinB using histone H1 as substrate incubated for 40 mins in presence of [gamma-33P]-ATP by scintillation counting method; format: protein-complex assay
# Cyclin-dependent kinase 1/cyclin B1, sequence (P06493 whole entry, the tested form may be a part): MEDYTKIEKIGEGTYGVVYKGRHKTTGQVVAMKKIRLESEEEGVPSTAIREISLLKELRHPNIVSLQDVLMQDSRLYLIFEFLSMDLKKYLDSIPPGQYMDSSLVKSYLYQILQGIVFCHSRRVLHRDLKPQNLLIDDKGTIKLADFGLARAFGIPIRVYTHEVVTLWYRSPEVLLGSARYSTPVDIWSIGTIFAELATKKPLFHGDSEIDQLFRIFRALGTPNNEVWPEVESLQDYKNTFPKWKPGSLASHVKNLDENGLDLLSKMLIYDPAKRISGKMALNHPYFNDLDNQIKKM
# Cyclin-dependent kinase 1/cyclin B1, sequence (P14635 whole entry, further chain, the tested form may be a part): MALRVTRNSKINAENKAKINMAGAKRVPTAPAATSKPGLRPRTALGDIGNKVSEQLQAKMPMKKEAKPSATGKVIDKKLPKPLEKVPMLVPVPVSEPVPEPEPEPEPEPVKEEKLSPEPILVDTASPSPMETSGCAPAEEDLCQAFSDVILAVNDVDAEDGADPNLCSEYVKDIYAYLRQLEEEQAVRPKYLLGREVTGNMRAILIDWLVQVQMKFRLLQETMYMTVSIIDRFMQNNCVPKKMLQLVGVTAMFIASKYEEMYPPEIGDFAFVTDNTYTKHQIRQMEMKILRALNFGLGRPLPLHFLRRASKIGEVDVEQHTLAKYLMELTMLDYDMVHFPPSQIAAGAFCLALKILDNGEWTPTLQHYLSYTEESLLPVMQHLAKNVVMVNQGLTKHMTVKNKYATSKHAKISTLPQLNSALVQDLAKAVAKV
# [15] = target: LIM domain kinase 1 (Homo sapiens) (UniProt P53667); experiment: Inhibition of recombinant human LIMK1 (285 to 638 residues) at 1 uM using cofilin as substrate incubated for 40 mins in presence of [gamma-33P]-ATP by scintillation counting method relative to control
# LIM domain kinase 1 (Homo sapiens), sequence (P53667 whole entry, looked up, the tested form may be a part): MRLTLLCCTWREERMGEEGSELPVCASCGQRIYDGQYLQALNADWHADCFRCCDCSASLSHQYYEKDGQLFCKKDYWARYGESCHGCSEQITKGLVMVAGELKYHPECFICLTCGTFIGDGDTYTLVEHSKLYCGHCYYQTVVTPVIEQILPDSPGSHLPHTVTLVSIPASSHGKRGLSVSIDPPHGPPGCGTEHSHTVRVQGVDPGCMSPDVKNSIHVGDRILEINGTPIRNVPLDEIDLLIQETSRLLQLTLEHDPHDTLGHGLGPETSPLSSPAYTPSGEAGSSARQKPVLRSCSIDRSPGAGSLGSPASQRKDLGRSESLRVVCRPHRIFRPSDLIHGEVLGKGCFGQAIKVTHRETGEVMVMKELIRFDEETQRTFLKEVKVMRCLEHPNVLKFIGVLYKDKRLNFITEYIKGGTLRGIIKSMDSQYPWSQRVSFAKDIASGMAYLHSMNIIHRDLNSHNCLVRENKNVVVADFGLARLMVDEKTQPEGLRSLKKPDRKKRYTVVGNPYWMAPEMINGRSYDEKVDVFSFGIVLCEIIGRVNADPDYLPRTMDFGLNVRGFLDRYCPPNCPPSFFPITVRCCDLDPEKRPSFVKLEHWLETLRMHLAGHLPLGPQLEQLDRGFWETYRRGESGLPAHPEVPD
# [16] = target: Eukaryotic translation initiation factor 2-alpha kinase 3 (Homo sapiens) (UniProt Q9NZJ5); experiment: Inhibition of recombinant human PEK (536 to end residues) at 1 uM using RSRSRSRSRSRSRSR as substrate incubated for 40 mins in presence of [gamma-33P]-ATP by scintillation counting method relative to control
# [17] = test system: Angiopoietin-1 receptor (Homo sapiens), Q02763 [Y897S]; experiment: Inhibition of recombinant human TIE2 Y897S mutant (771 to end residues) at 1 uM using EFPIYDFLPAKKK as substrate incubated for 40 mins in presence of [gamma-33P]-ATP by scintillation counting method relative to control
# SiHa [18] = experiment: Antiproliferative activity against human SiHa cells assessed as reduction in cell viability at 80 nM incubated for 48 hrs by EdU staining based laser scanning confocal microscopy; format: functional
# Outline: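 Cells, 5×10^4, were seeded in 24-well plates and treated for 48 h. They were then labeled using an EdU Apollo 488 imaging kit with Hoechst 33342 nuclear stain and imaged by laser scanning confocal microscopy. Percent EdU-positive cells = EdU-positive/Hoechst-stained × 100%.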
# [19] = target: Vascular endothelial growth factor receptor 2 (Homo sapiens, UniProt P35968); conditions: HUVEC, 40 nM
# T47D = experiment: Induction of apoptosis in human T47D cells at 40 nM incubated for 48 hrs by annexin V FITC and propidium iodide staining based flow cytometry; format: functional, cell-based
# Outline: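 Annexin V-FITC/PI double staining with flow-cytometric readout. MDA-MB-231, T-47D, SiHa and HeLa cells were treated with graded concentrations for 48 h. MDA-MB-231 and T-47D were grown in DMEM and SiHa in 1640 medium, each with 10% FBS and 1% penicillin/streptomycin at 37°C under 5% CO2. Early- and late-stage apoptotic fractions were scored.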
compound,measurement,setting,value
Cc1ccc(NC(=O)C2(C(=O)Nc3ccc(Nc4ncc(F)c(-c5cc(F)c6nc(C)n(C(C)C)c6c5)n4)cc3)CC2)cc1,inhibition,[1],0%
same,Tmax,[2],2 h
same,inhibition,[3],54%
same,inhibition,MDA-MB-231,Active
same,inhibition,[4],65%
same,inhibition,[5],1%
same,inhibition,[6],17%
same,inhibition,[7],32%
same,inhibition,SiHa [8],Dose-dependent effect
same,inhibition,[9],44%
same,Activity,[10],Non-Toxic
same,inhibition,[11],73%
same,inhibition,[12],12%
same,inhibition,[13],48%
same,pIC50,[14],6.61
same,inhibition,[15],24%
same,inhibition,[16],2%
same,inhibition,[17],51%
COc1cc2nccc(Oc3ccc(NC(=O)C4(C(=O)Nc5ccc(F)cc5)CC4)cc3)c2cc1OC [CABOZANTINIB],inhibition,SiHa [18],Active
same,inhibition,[19],Active
same,Activity,T47D,Active
